Screens as filed in PubChem BioAssay.
An excerpt weighted towards active compounds, which were near 3.3% of everything screened.
ABCB6 inh 2: ABCB6 transporter inhibitors, primary screen, K562-ABCB6 cells, flow cytometry, MLPCN library; K562-ABCB6 porphyrin accumulation, 1 h; stronger effect = lower value; fluorescence ratio to DMSO, % at 10 µM; 360,000 tested, 0.19% active; AID 602162, 2011;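 active = fluorescence ratio to DMSO below 75%, the collection mean minus 3 SD; inconclusive = too few cells collected in the well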;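 also: signal is porphyrin accumulated inside mitochondria; lower ratio means ABCB6 inhibition with less porphyrin fluorescence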
Arrestin-AP2 inh: inhibitors of beta-arrestin/AP2 binding, primary screen, biochemical, GPCR trafficking, flow cytometry; 340,000 tested, 0.31% active; inhibition, % at 10 µM; AID 504490, 2011; FITC-arrestin peptide / GST-AP2 beads; AP2 beta2 appendage carries R879A mutation; beta-arrestin 1 C-terminal peptide binding to AP2 beta2-adaptin appendage (human);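 active = inhibition above a set limit, near 3 SD of compounds lacking own fluorescence, cut at about 54% in these data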
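System: GST-AP2 R879A glutathione beads. Medium: PBS with 0.05% Tween 20 and 0.1% BSA. Also added: FITC-arrestin peptide, 50 nM. Incubation: 12 min plus 1 h, RT. Measured by: high-throughput flow cytometry of beads, ex 488, em 535 nm. Evaluation: percent drop in bead-associated FITC signal.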
NRP1-CendR mod: modulators of CendR peptide binding to NRP-1, primary screen, biochemical, fluorescence polarization, uHTS | Neuropilin-1 (Homo sapiens), O14786 | FAM-RPARPAR peptide binding to NRP-1 | inhibition, % at 25 µM | 360,000 tested, 0.85% active | AID 602438, 2012;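 active = inhibition or corrected inhibition above about 18%, plus a signal ratio from 0.5 to 1.5, limit read from the data, passing the limit was not always enough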
Target sequence (O14786 whole entry, looked up): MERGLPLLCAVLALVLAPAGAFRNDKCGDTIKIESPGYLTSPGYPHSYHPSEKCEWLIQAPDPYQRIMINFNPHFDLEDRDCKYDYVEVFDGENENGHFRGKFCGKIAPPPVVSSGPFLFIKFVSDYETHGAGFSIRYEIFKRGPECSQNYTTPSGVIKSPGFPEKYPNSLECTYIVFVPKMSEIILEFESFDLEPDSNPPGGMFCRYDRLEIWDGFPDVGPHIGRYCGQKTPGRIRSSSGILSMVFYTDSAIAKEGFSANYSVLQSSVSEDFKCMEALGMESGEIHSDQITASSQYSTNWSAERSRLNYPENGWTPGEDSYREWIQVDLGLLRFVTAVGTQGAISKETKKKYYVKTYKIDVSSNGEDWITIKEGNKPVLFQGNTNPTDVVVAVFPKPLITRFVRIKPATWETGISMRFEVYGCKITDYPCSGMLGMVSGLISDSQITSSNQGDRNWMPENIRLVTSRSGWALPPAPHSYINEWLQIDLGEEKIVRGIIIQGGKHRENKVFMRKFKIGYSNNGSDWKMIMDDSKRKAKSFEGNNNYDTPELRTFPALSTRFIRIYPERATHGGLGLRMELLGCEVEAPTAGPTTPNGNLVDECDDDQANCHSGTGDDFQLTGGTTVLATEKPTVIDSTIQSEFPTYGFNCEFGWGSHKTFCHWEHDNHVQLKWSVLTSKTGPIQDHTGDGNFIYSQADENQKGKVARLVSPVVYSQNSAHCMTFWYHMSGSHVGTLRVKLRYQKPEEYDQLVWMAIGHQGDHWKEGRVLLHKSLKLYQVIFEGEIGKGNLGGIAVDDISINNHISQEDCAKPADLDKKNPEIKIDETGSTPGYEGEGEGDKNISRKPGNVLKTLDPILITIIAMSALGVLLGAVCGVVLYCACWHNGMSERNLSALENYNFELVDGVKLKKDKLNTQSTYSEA
Granule exo inh: LAMP-1 surface exposure blockers, TALL-104 cells – cell-based, flow cytometry, MLPCN library, primary screen | TALL-104 LAMP-1 surface exposure; cells stimulated with thapsigargin and PMA | inhibition, % at 10 µM | 360,000 tested, 0.66% active;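 active = inhibition above about 55%, limit read from the data; inconclusive = no clear call, values can overlap the other calls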
Myeloid diff MLP: induction of myeloid progenitor differentiation, primary screen, cell-based, flow cytometry, MLPCN library | 360,000 tested, 1% active | ER-HoxA9 myeloid progenitors, lysozyme-GFP differentiation | calls only at 10 µM;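 active = normalized GFP-positive differentiation at or above the plate's own cutoff, the solvent-only control mean plus 3 SD; inconclusive = no clear call, values can overlap the other calls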;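 also: cells exposed to compound for four days before flow analysis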
ATG4B inhibitor: ATG4B protease inhibitors, primary screen, biochemical, fluorescence, uHTS | AID 504462, 2011 | Cysteine protease ATG4B (Homo sapiens), Q9Y4P1 | inhibition, % at 8.33 µM | ATG4B cleavage of LC3-PLA2, NBD-HPC fluorescence, 1 h | 340,000 tested, 0.51% active; in the data active = inhibition above about 40%
ATG4B conf: ATG4B protease inhibitors, retest, confirmation, biochemical, fluorescence, single concentration; shares compounds with ATG4B inhibitor; ATG4B protease fluorescent substrate cleavage assay; inhibition, % at 8.33 µM; 320 tested, 92% active; AID 504757, 2011; in the data active = inhibition above about 39%
PLA2 ctr: PLA2 enzyme inhibition, counter-screen for ATG4B inhibitor project, biochemical, single concentration, uHTS hits; shares compounds with ATG4B inhibitor; purified PLA2, NBD-C6-HPC fluorescence, 45 min; inhibition, % at 8.33 µM; 1,600 tested, 66% active; AID 588402, 2011; in the data active = inhibition above about 50%
Each line names hits and unclear results; the compound was inactive in the other large screens (follow-up assays come after a bar, where shown).

Cc1ccc(C(=O)Nc2nc(-c3ccco3)c(-c3ccco3)s2)o1	ATG4B inhibitor 40.4 | ATG4B conf 64.0 | PLA2 ctr inactive
CC(C)COc1ccc(CNC(=S)NCc2ccccc2)cc1	ATG4B inhibitor 64.3 | PLA2 ctr 76.2
C=CCNC(=S)N1CCC(C(=O)c2ccc(Cl)cc2)CC1	none
ClC1=CN(C2=NCCC2)CC1	none (no result: Arrestin-AP2 inh, ATG4B inhibitor)
C=C(C)Cn1c(SCC(=O)N/N=C/c2c(O)ccc3ccccc23)nc2ccccc2c1=O	ATG4B inhibitor 41 | ATG4B conf 56 | PLA2 ctr inactive
O=C1N/C(=N\N=C\c2cccs2)SC1Cc1ccc(Cl)cc1 (centres undefined)	ATG4B inhibitor 43.2 | PLA2 ctr inactive
CCOC(=O)c1cnc(Cc2ccccc2)[nH]c1=O	none
Cc1cc(N/N=C/c2cccc(F)c2)nc(NCc2ccccc2)n1	ATG4B inhibitor 73 | PLA2 ctr 80
CCOc1ccc(NS(=O)(=O)c2ccc(OC)c(C)c2)cc1	none
CCOC(=O)C(Cc1nc(OCc2ccccc2)cc(OCc2ccccc2)n1)=NO	none
Cc1ccc(S(=O)(=O)Nc2ccc3c4c(cccc24)CC3)c(C)c1	Myeloid diff MLP active, ATG4B inhibitor 62.6 | PLA2 ctr 77.7
Cc1nc(N2CCN(C(=O)c3ccco3)CC2)c2c3c(sc2n1)CCCC3	Myeloid diff MLP inconclusive, ATG4B inhibitor 68 | PLA2 ctr 67
O=C(Cc1nn[nH]n1)Nc1cc(Cl)cc(Cl)c1	none
O=C(O/N=C1/CCSc2ccccc21)c1ccccc1	NRP1-CendR mod 26, ATG4B inhibitor 42 | ATG4B conf 72 | PLA2 ctr inactive
Cc1cc(N/N=C/c2ccccc2F)nc(NCc2ccccc2)n1	ATG4B inhibitor 59 | PLA2 ctr 79
CCCC(c1nnnn1C1CCCC1)N1CCN(C(=O)c2ccco2)CC1 (centres undefined)	none
CCN(C(=O)CSc1nnc2ccccn12)c1c(N)n(Cc2ccccc2)c(=O)[nH]c1=O	none
O=C(N/C(=C/c1ccc(Cl)cc1)c1nc2ccccc2[nH]1)c1ccco1	none
COc1cc(C(C)=O)ccc1OCC(O)CN1CCN(c2ccc(F)cc2)CC1 (centres undefined)	none
CC1CCN(C2=C(NS(=O)(=O)c3ccccc3)C(=O)c3ccccc3C2=O)CC1	ATG4B inhibitor 46 | PLA2 ctr 65
Oc1ccc(Cl)cc1Sc1cc(Cl)ccc1O	ATG4B inhibitor 47.0 | ATG4B conf 58.6 | PLA2 ctr inactive
CCCCn1c(N)c(N(CC)C(=O)C2COc3ccccc3O2)c(=O)[nH]c1=O (centres undefined)	none
O=C(Nc1ccc(OC(F)(F)F)cc1)Nc1cccc([N+](=O)[O-])c1	Myeloid diff MLP inconclusive, ATG4B inhibitor 49 | PLA2 ctr 58
Cc1cccc(NC(=O)CSCc2cc(=O)n3ccsc3n2)c1C	none
CN(C(=O)c1ccccc1C(=O)OCC(=O)c1ccc(Br)cc1)c1ccccc1	none
CNc1snc(C)c1C(=O)OCC(=O)NCc1ccccc1OC	none
COc1ccc2oc(C(=O)Nc3ccccn3)c(C)c2c1	none (no result: Myeloid diff MLP)
O=C(C1=C(Nc2ccccc2)c2ccccc2S(=O)(=O)N1)c1ccccc1	ATG4B inhibitor 73.6 | PLA2 ctr 83.2
O=C(NN=Cc1ccccc1)C(Oc1ccccc1)c1ccccc1 (centres undefined)	none
CCC1=NN2C(=N)/C(=C\c3cccn3-c3c(C)cccc3C)C(=O)N=C2S1	ATG4B inhibitor 84.4 | PLA2 ctr 86.7
CCn1cc(C(=O)NCc2cccc(C(F)(F)F)c2)c(=O)c2ccc(C)nc21	ATG4B inhibitor 53.5 | PLA2 ctr inactive
Cc1ccc(NC(=S)Nc2ccc(Cl)c(Cl)c2)c(OC(F)F)c1	ATG4B inhibitor 53.5 | PLA2 ctr 61.4
CCCN1CCC(NC(=S)Nc2ccc(C(=O)OCC)cc2)CC1	none
COc1ccc(C(=O)N/N=C/c2cccnc2)cc1	none
COc1ccc(CC(=O)Nc2ccc(-c3nc4cc(C)ccc4o3)c(O)c2)cc1OC	none
O=C(c1ccc(-n2c(SCc3cc(F)ccc3F)nc3ccccc3c2=O)cc1)N1CCOCC1	ATG4B inhibitor 47 | ATG4B conf 63 | PLA2 ctr inactive
O=C(NCc1ccc(F)cc1)c1ccccc1OCc1ccccc1	ATG4B inhibitor 47.2 | PLA2 ctr 52.0
CCc1cc(C(=O)Nc2cc(S(=O)(=O)N(CC)CC)ccc2N2CCOCC2)sc1C	none
O=C(CN1C(=O)C(=O)c2ccccc21)c1ccccc1	none
CCSc1nnc(NC(=O)C2Cc3ccccc3CN2S(=O)(=O)CC)s1 (centres undefined)	none
Cc1ccc(OCc2nnc(SCC(=O)c3ccccc3)n2-c2ccccc2)cc1	ATG4B inhibitor 74.5 | PLA2 ctr 77.6
COc1ccc(OCCCC(=O)Nc2cc([N+](=O)[O-])ccc2C)cc1	none
O=c1[nH]c(=O)n([C@H]2C[C@H](O)[C@@H](CO)O2)cc1I	none
CCc1cccc(NS(=O)(=O)c2csc(C(N)=O)c2)c1	none
CCn1cc(C(=O)OCc2cccc(Br)c2)c(=O)c2ccc(C)nc21	ATG4B inhibitor 46.2 | PLA2 ctr 53.3
O=C(NC(=S)Nc1ccc(Cc2ccncc2)cc1)c1ccccc1F	ATG4B inhibitor 51.9 | PLA2 ctr 56.5
C#Cc1ccc([C@@H]2C=C(C(=O)O)O[C@H](OCC)[C@H]2CCCO)cc1	ATG4B inhibitor 59 | PLA2 ctr 72
COc1ccc(Cl)cc1C(=O)NC(=S)Nc1cc(-c2nc3ccccc3[nH]2)ccc1C	ATG4B inhibitor 65.8 | PLA2 ctr 78.5
